How the values were obtained:
[1] = Drug excretion in cancer patient urine at 80 uCi, iv administered as bolus infusion for 2 to 5 mins after 312 hrs by liquid scintillation counting; format: ADME, organism-based; details: human, in vivo
Procedure, shortened: (§1)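 Patients had one ~2 mg (~80 µCi) 14C-eribulin IV bolus over 2-5 min. Urine was pooled over 6 h periods to 48 h, then every 24 h. All faeces were collected and homogenised. Collection ran to day 8, or longer until daily recovery was <1% of administered activity (faeces up to 312 h). Faeces were solubilised and decolourised, then LSC counted with quench correction, as percentage of administered activity.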

[2] = Drug excretion in cancer patient feces at 80 uCi, iv administered as bolus infusion for 2 to 5 mins after 312 hrs by liquid scintillation counting; format: ADME, organism-based; details: human, in vivo; procedure, shortened: as §1
[3] = Drug excretion in cancer patient urine at 80 uCi, iv administered as bolus infusion for 2 to 5 mins after 168 hrs by liquid scintillation counting; format: ADME, organism-based; details: human, in vivo; procedure, shortened: as §1
[4] = Drug excretion in cancer patient feces at 80 uCi, iv administered as bolus infusion for 2 to 5 mins after 168 hrs by liquid scintillation counting; format: ADME, organism-based; details: human, in vivo; procedure, shortened: as §1
Homo sapiens [5] = assay: Toxicity against cancer patient assessed as mortality at 80 uCi, iv administered as bolus infusion for 2 to 5 mins; format: organism-based; details: in vivo
Homo sapiens [6] = assay: Toxicity against cancer patient assessed as severe adverse event at 80 uCi, iv administered as bolus infusion for 2 to 5 mins; format: organism-based; details: in vivo
Homo sapiens [7] = assay: Cmax in cancer patient plasma assessed as total radioactivity at 2 mg, iv administered as bolus infusion for 2 to 5 mins by LC-MS/MS analysis/liquid scintillation counting; format: ADME, organism-based; set-up: dose 2 mg, route intravenous; details: in vivo
Procedure, shortened: (§2)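 Six patients with advanced solid tumours got one ~2 mg (~80 µCi) 14C-eribulin IV bolus over 2-5 min. Venous blood was drawn into lithium heparin pre-dose, at end of infusion and 5 min-168 h after, then spun 2,000 g, 4 °C, 15 min. Plasma was counted in duplicate by LSC with quench correction. Non-compartmental analysis; dose-normalised values use actual administered dose.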

Homo sapiens [8] = assay: Terminal half life in cancer patient assessed as total radioactivity at 2 mg, iv administered as bolus infusion for 2 to 5 mins by LC-MS/MS analysis/liquid scintillation counting; format: ADME, organism-based; details: in vivo; procedure, shortened: as §2
Homo sapiens [9] = assay: AUC (0 to t) in cancer patient assessed as total radioactivity at 2 mg, iv administered as bolus infusion for 2 to 5 mins by LC-MS/MS analysis/liquid scintillation counting; format: ADME, organism-based, Plasma; details: in vivo; procedure, shortened: as §2
Homo sapiens [10] = assay: AUC (0 to infinity) in cancer patient assessed as total radioactivity at 2 mg, iv administered as bolus infusion for 2 to 5 mins by LC-MS/MS analysis/liquid scintillation counting; format: ADME, organism-based, Plasma; set-up: dose 2 mg, time infinity, route intravenous; details: in vivo; procedure, shortened: as §2
Homo sapiens [11] = assay: Dose-normalized Cmax in cancer patient plasma assessed as total radioactivity at 2 mg, iv administered as bolus infusion for 2 to 5 mins by LC-MS/MS analysis/liquid scintillation counting; format: ADME, organism-based; details: in vivo; procedure, shortened: as §2
Homo sapiens [12] = assay: Dose-normalized AUC (0 to t) in cancer patient plasma assessed as total radioactivity at 2 mg, iv administered as bolus infusion for 2 to 5 mins by LC-MS/MS analysis/liquid scintillation counting; format: ADME, organism-based; details: in vivo; procedure, shortened: as §2
Homo sapiens [13] = assay: Dose-normalized AUC (0 to infinity) in cancer patient plasma assessed as total radioactivity at 2 mg, iv administered as bolus infusion for 2 to 5 mins by LC-MS/MS analysis/liquid scintillation counting; format: ADME, organism-based; details: in vivo; procedure, shortened: as §2
[14] = Clearance in cancer patient at 2 mg, iv administered as bolus infusion for 2 to 5 mins by LC-MS/MS analysis; format: ADME, organism-based; details: human, in vivo
Procedure, shortened: (§3)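 Six patients with advanced solid tumours received a single ~2 mg (~80 µCi) 14C-eribulin IV bolus over 2-5 min. Plasma was sampled from pre-dose to 168 h after end of infusion, using lithium-heparin tubes centrifuged at 4 °C. Eribulin was quantified by validated LC-MS/MS (m/z 730→712) and corrected ×2.03 for total eribulin. CL, CLr and Vz came from non-compartmental analysis. Values are mean ± SD, n=6.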

[15] = Renal clearance in cancer patient at 2 mg, iv administered as bolus infusion for 2 to 5 mins by LC-MS/MS analysis; format: ADME, organism-based, Kidney; details: human, in vivo; procedure, shortened: as §3
Homo sapiens [16] = assay: Apparent volume of distribution in the terminal phase in cancer patient at 2 mg, iv administered as bolus infusion for 2 to 5 mins by LC-MS/MS analysis; format: ADME, organism-based; details: in vivo; procedure, shortened: as §3
Homo sapiens [17] = assay: Dose-normalized Cmax in cancer patient plasma at 2 mg, iv administered as bolus infusion for 2 to 5 mins by LC-MS/MS analysis/liquid scintillation counting; format: ADME, organism-based; details: in vivo
Procedure, shortened: (§4)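 Single ~2 mg (~80 µCi) 14C-eribulin IV bolus over 2-5 min in 6 cancer patients; actual doses were 1.75-3.01 mg. Plasma eribulin was measured by LC-MS/MS and total radioactivity by liquid scintillation counting with quench correction. Cmax, AUC0-t and AUC0-∞ came from non-compartmental analysis and were divided by the actual dose. TRA AUC0-∞ used n=5.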

Homo sapiens [18] = assay: Dose-normalized AUC (0 to t) in cancer patient plasma at 2 mg, iv administered as bolus infusion for 2 to 5 mins by LC-MS/MS analysis/liquid scintillation counting; format: ADME, organism-based; details: in vivo; procedure, shortened: as §4
Homo sapiens [19] = assay: Dose-normalized AUC (0 to infinity) in cancer patient plasma at 2 mg, iv administered as bolus infusion for 2 to 5 mins by LC-MS/MS analysis/liquid scintillation counting; format: ADME, organism-based; details: in vivo; procedure, shortened: as §4
Homo sapiens [20] = assay: Drug excretion in cancer patient treated with [14C]eribulin acetate at 2 mg, iv administered as bolus infusion for 2 to 5 mins after 312 hrs by LC-MS/MS analysis; format: ADME, organism-based; details: in vivo
Procedure, shortened: (§5)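 Patients got a ~2 mg (~80 µCi) 14C-eribulin IV bolus over 2-5 min. Urine was collected in 6 h periods to 48 h, then in 24 h periods. All faeces were collected and homogenised until daily recovery was <1% of dose; four patients continued to 312 h. Unchanged eribulin was measured by LC-MS/MS (faeces 0.1–25 µg/g) and total radioactivity by LSC. Results are % of the administered dose, mean ± SD.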

Homo sapiens [21] = assay: Drug excretion in cancer patient treated with [14C]eribulin acetate at 2 mg, iv administered as bolus infusion for 2 to 5 mins after 168 hrs by LC-MS/MS analysis; format: ADME, organism-based; details: in vivo; procedure, shortened: as §5
[22] = Terminal half life in breast cancer patient; format: ADME, organism-based; details: human, in vivo; read-out: beta t1/2 (converted)
[23] = Drug excretion in patient urine assessed as unchanged compound level at 0.25 to 1.4 mg/m2 administered 1 hr, iv infusion after 72 hrs; format: ADME, organism-based; details: human, read-out: Drug excretion
[24] = Drug excretion in patient urine assessed as unchanged compound at 0.25 to 4 mg/m2 administered 1 hr, iv infusion every 21 days after 72 hrs; format: ADME, organism-based; details: human, read-out: Drug excretion

SMILES: C=C1C[C@@H]2CC[C@@]34C[C@H]5O[C@H]6[C@@H](O3)[C@H]3O[C@H](CC[C@@H]3O[C@H]6[C@H]5O4)CC(=O)C[C@@H]3[C@@H](OC)[C@@H](C[C@H](O)CN)O[C@H]3C[C@H]3O[C@@H](CC[C@@H]1O2)C[C@@H](C)C3=C.CC(=O)O
- Drug excretion [1]: 8.9%
- Drug excretion [2]: 81.5%
- Drug excretion [3]: 8.9%
- Drug excretion [4]: 77.6%
- Activity (Homo sapiens [5]): Non-toxic
- Activity (Homo sapiens [6]): Non-toxic
- Cmax (Homo sapiens [7]): 449 ng.Eq/ml
- beta t1/2 (Homo sapiens [8]): 42.3 h
- AUCt (Homo sapiens [9]): 568 ng.Eq.hr/ml
- AUC (Homo sapiens [10]): 753 ng.Eq.hr/ml
- Cmax/dose (Homo sapiens [11]): 224 ngequiv/ml/mg
- AUCt/dose (Homo sapiens [12]): 269 ngequiv.hr/ml/mg
- AUC/dose (Homo sapiens [13]): 357 ngequiv.hr/ml/mg

SMILES: C=C1C[C@@H]2CC[C@@]34C[C@H]5O[C@H]6[C@@H](O3)[C@H]3O[C@H](CC[C@@H]3O[C@H]6[C@H]5O4)CC(=O)C[C@@H]3[C@@H](OC)[C@@H](C[C@H](O)CN)O[C@H]3C[C@H]3O[C@@H](CC[C@@H]1O2)C[C@@H](C)C3=C.CS(=O)(=O)O [ERIBULIN MESYLATE]
- clearance [14]: 65.5 mL/min
- CL renal [15]: 5 mL/min
- Vz/F (Homo sapiens [16]): 247 L
- Cmax/dose (Homo sapiens [17]): 222 ng/mL/mg
- AUCt/dose (Homo sapiens [18]): 301 ng·h/mL/mg
- AUC/dose (Homo sapiens [19]): 328 ng·h/mL/mg
- Drug excretion (Homo sapiens [20]): 68.6%
- Drug excretion (Homo sapiens [21]): 68%
- half-life [22]: 36 h
- dose excreted at 72 h [23]: 5%
- dose excreted at 72 h [24]: 7%

— ChEMBL document CHEMBL3526070, “Mass balance study of [¹⁴C]eribulin in patients with advanced solid tumors” (Drug Metab Dispos, 2012)
